Among the data in ChEMBL document CHEMBL4004789, “Isochromans and Related Constituents from the Endophytic Fungus Annulohypoxylon truncatum of Zizania caduciflora and Their Anti-Inflammatory Effects” (J Nat Prod, 2017) are Activity, IC50 and inhibition values, retold here.

Broadly, the IC50 is the concentration needed to halve the response being measured.

Activity calls are given as the source filed them. The calls are words filed in the database; no cut-off is given here.

System in one series: not listed separately
In words: Cytotoxicity against C57BL/6 mouse BMDC at 50 uM after 24 hrs by CCK8 assay. The format is cell-based. In outline:
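GM-CSF-derived C57BL/6 BMDCs were seeded at ~1 × 10⁴ cells/well and cultured overnight. Compound was added across a dose series for 24 h. CCK-8 reagent was then added for 1 h, and absorbance at 450 nm was read as viable cell number. Triplicate wells.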
(In general: Tetrazolium dyes change colour on reduction, which living cells bring about.)
With `COc1cc2c(c(O)c1OC)CO[C@H](C)C2`, the Activity result is “Non-Toxic”.

For `C[C@@H]1Cc2cc(O)cc(O)c2CO1`, the Activity result was “Non-Toxic”.

With `Cc1ccc2c(c1O)C(=O)O[C@H](C)C2`, the Activity result is on record as “Non-Toxic”.

On to `COc1cc2c(c(O)c1O)CO[C@H](C)[C@H]2O`, for which the Activity entry is listed as “Non-Toxic”.

As to `COc1cc2c(c(O)c1OC)CO[C@H](C)[C@H]2O`, the Activity result is reported as “Non-Toxic”.

With `COc1c(O)cc2c(c1O)CO[C@H](C)C2`, the Activity result is reported as “Non-Toxic”.

In the case of `C[C@@H]1CC2=C(CO1)C(=O)[C@](C)(O)[C@@H](O)C2`, the Activity entry was “Non-Toxic”.

Take `COc1c2c(cc(O)c1O[C@H]1O[C@H](CO)[C@@H](O)[C@H]1O)C[C@@H](C)OC2`: the Activity result was “Non-Toxic”.

System in the next series: not listed separately
In words: Anti-inflammatory activity in C57BL/6 mouse BMDC assessed as inhibition of LPS-induced IL-6 production pretreated for 1 hr followed by LPS-stimulation after 18 hrs by ELISA. Type of series: functional, cell-based. In outline:
(§1)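 BMDCs came from wild-type C57BL/6 bone marrow, cultured 6 days with GM-CSF-containing J558L supernatant in RPMI 1640 with 10% FBS; loosely adherent cells were used. Cells were plated at 1 × 10⁵/well and pretreated 1 h with compound at 2, 5, 10, 25 and 50 μM. Stimulation was 10 ng/mL S. minnesota LPS. Murine cytokine in 18 h supernatants was measured by ELISA. Mean + SD, ≥3 independent experiments in triplicate.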
For orientation: In an ELISA, binding on a coated surface is turned into a signal by an enzyme label.
Take `COc1cc2c(c(O)c1OC)CO[C@H](C)C2`: the IC50 is greater than 100 µM.

`C[C@@H]1Cc2cc(O)cc(O)c2CO1`: the IC50 is greater than 100 µM.

As for `Cc1ccc2c(c1O)C(=O)O[C@H](C)C2`, the IC50 is greater than 100 µM.

Turning to `COc1cc2c(c(O)c1O)CO[C@H](C)[C@H]2O`, the IC50 was greater than 100 µM.

`COc1cc2c(c(O)c1OC)CO[C@H](C)[C@H]2O`: the IC50 is greater than 100 µM.

Take `C[S+]([O-])c1ccc(-c2nc(-c3ccc(F)cc3)c(-c3ccncc3)[nH]2)cc1` (stereo not drawn) [SB-203580]: the IC50 stood at 3.5 µM.

Turning to `COc1c(O)cc2c(c1O)CO[C@H](C)C2`, the IC50 was greater than 100 µM.

Take `C[C@@H]1CC2=C(CO1)C(=O)[C@](C)(O)[C@@H](O)C2`: the IC50 was 5.3 µM.

Take `COc1c2c(cc(O)c1O[C@H]1O[C@H](CO)[C@@H](O)[C@H]1O)C[C@@H](C)OC2`: the IC50 is greater than 100 µM.

System in the next series: not listed separately
The experiment in a line: Anti-inflammatory activity in C57BL/6 mouse BMDC assessed as inhibition of LPS-induced IL12 p40 production pretreated for 1 hr followed by LPS-stimulation after 18 hrs by ELISA. The format is functional, cell-based. In outline: as §1
With `COc1cc2c(c(O)c1OC)CO[C@H](C)C2`, the IC50 is greater than 100 µM.

Regarding `C[C@@H]1Cc2cc(O)cc(O)c2CO1`, the IC50 is greater than 100 µM.

For `Cc1ccc2c(c1O)C(=O)O[C@H](C)C2`, the IC50 was greater than 100 µM.

Regarding `COc1cc2c(c(O)c1O)CO[C@H](C)[C@H]2O`, the half-inhibitory concentration (IC50) is greater than 100 µM.

Take `COc1cc2c(c(O)c1OC)CO[C@H](C)[C@H]2O`: the IC50 was greater than 100 µM.

On to `C[S+]([O-])c1ccc(-c2nc(-c3ccc(F)cc3)c(-c3ccncc3)[nH]2)cc1` (stereo not drawn) [SB-203580], for which the concentration for half-maximal inhibition (IC50) came out at 5 µM.

As to `COc1c(O)cc2c(c1O)CO[C@H](C)C2`, the IC50 is greater than 100 µM.

With `C[C@@H]1CC2=C(CO1)C(=O)[C@](C)(O)[C@@H](O)C2`, the IC50 was 19.4 µM.

Turning to `COc1c2c(cc(O)c1O[C@H]1O[C@H](CO)[C@@H](O)[C@H]1O)C[C@@H](C)OC2`, the IC50 was greater than 100 µM.

System in a further series: not listed separately
The experiment in a line: Anti-inflammatory activity in C57BL/6 mouse BMDC assessed as inhibition of LPS-induced TNFalpha production pretreated for 1 hr followed by LPS-stimulation after 18 hrs by ELISA. Type of series: functional, cell-based. In outline: as §1
For `COc1cc2c(c(O)c1OC)CO[C@H](C)C2`, the IC50 was greater than 100 µM.

Take `C[C@@H]1Cc2cc(O)cc(O)c2CO1`: the half-inhibitory concentration (IC50) was greater than 100 µM.

As for `Cc1ccc2c(c1O)C(=O)O[C@H](C)C2`, the IC50 was greater than 100 µM.

Turning to `COc1cc2c(c(O)c1O)CO[C@H](C)[C@H]2O`, the concentration for half-maximal inhibition (IC50) is greater than 100 µM.

In the case of `COc1cc2c(c(O)c1OC)CO[C@H](C)[C@H]2O`, the IC50 was greater than 100 µM.

`C[S+]([O-])c1ccc(-c2nc(-c3ccc(F)cc3)c(-c3ccncc3)[nH]2)cc1` (stereo not drawn) [SB-203580]: the IC50 amounted to 7.2 µM.

`COc1c(O)cc2c(c1O)CO[C@H](C)C2`: the IC50 is greater than 100 µM.

For the compound `C[C@@H]1CC2=C(CO1)C(=O)[C@](C)(O)[C@@H](O)C2`, the IC50 is 37.6 µM.

For the compound `COc1c2c(cc(O)c1O[C@H]1O[C@H](CO)[C@@H](O)[C@H]1O)C[C@@H](C)OC2`, the IC50 is greater than 100 µM.

In the next series the test system is BMDC. The experiment in a line: Anti-inflammatory activity in C57BL/6 mouse BMDC assessed as inhibition of LPS-induced IL-6 production at 50 uM pretreated for 1 hr followed by LPS-stimulation after 18 hrs by ELISA. The format is functional, cell-based. In outline: (§2)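 Wild-type C57BL/6 mouse bone marrow cells were grown 6 days in RPMI 1640 with 10% FBS, 50 μM β-ME, 2 mM glutamine and 3% J558L supernatant (GM-CSF). Non-adherent DCs were plated at 1 × 10⁵/well and given compound at 50 μM for 1 h. They were then stimulated with 10 ng/mL Salmonella minnesota LPS. Supernatant cytokine was measured by ELISA at 18 h. Mean + SD, ≥3 independent experiments in triplicate.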
Take `C[C@@H]1CC2=C(CO1)C(=O)[C@](C)(O)[C@@H](O)C2`: the inhibition entry was “Active”.

Another series relates to BMDC. The experiment in a line: Anti-inflammatory activity in C57BL/6 mouse BMDC assessed as inhibition of LPS-induced IL12 p40 production at 50 uM pretreated for 1 hr followed by LPS-stimulation after 18 hrs by ELISA. The format is functional, cell-based. In outline:
as §2
Take `C[C@@H]1CC2=C(CO1)C(=O)[C@](C)(O)[C@@H](O)C2`: the inhibition entry is “Active”.

For a further series, the system named is BMDC. The experiment in a line: Anti-inflammatory activity in C57BL/6 mouse BMDC assessed as inhibition of LPS-induced TNFalpha production at 50 uM pretreated for 1 hr followed by LPS-stimulation after 18 hrs by ELISA. Type of series: functional, cell-based. In outline:
as §2
Turning to `C[C@@H]1CC2=C(CO1)C(=O)[C@](C)(O)[C@@H](O)C2`, the inhibition result was “Active”.
